Calls of active or inactive are those of the source. The rule behind the calls is not given here.
What was measured:
[1] = system: Trypanosoma brucei brucei; experiment: Antitrypanosomal activity against bloodstream form of Trypanosoma brucei brucei 90-13 reduction in parasite growth after 72 hrs by resazurin dye based fluorescence assay; format: functional, organism-based; details: 90-13, 72 h
How it was run: (§1)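 Bloodstream parasites cultured in HMI9 with 10% FCS at 37°C under 5% CO2. Log-phase cells harvested at 3000xg, plated at 10^5 cells/ml with dilutions from 10 down to 0.625 µg/ml (DMSO stocks) for 72 h. Resazurin added at 45 µM final, fluorescence read after a further 4 h. Inhibition vs DMSO control. IC50 from dose-response curve, mean ± SD of three independent experiments.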

[2] = system: Trypanosoma brucei brucei; experiment: Antitrypanosomal activity against bloodstream form of Trypanosoma brucei brucei 90-13 assessed as reduction in parasite growth at 10 ug/ml after 72 hrs by resazurin dye based fluorescence assay relative to control; format: functional; details: 90-13, 72 h
How it was run: (§2)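 Bloodstream forms grown in HMI9 + 10% FCS, 37°C, 5% CO2. Log-phase cells harvested at 3000xg and seeded at 10^5 cells/ml, exposed to test substance from DMSO stock at a single screening level of 10 or 1 µg/mL for 72 h. Resazurin added (final 45 µM), 4 h more, then fluorescence read. Growth inhibition expressed against DMSO control.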

[3] = system: Trypanosoma brucei brucei; experiment: Antitrypanosomal activity against bloodstream form of Trypanosoma brucei brucei 90-13 reduction in parasite growth at 1 ug/ml after 72 hrs by resazurin dye based fluorescence assay relative to control; format: functional; details: for inhibition at 1 µg/mL: 90-13, 72 h; how it was run: as §2
[4] = Cytotoxicity against human AB943 cells assessed as reduction in cell viability after 5 days resazurin dye based fluorescence assay; details: 120 h
How it was run: (§3)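 Human primary fibroblasts grown in RPMI with 25 mM HEPES pH 7.3 and 10% FCS, 37°C, 5% CO2. After trypsinisation, seeded at 5000 cells/well and incubated 24 h. Then washed and exposed to two-fold drug dilutions, final DMSO below 1%, for 5 days. Resazurin added, fluorescence read (ex 530/em 590 nm) after 4 h. Growth inhibition vs DMSO control. SI = IC50 fibroblast / IC50 T. b. gambiense.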

[5] = Selectivity index, ratio of IC50 for human AB943 cells to IC50 of bloodstream form of Trypanosoma brucei gambiense Feo; format: toxicity; details: read-out: Ratio IC50; how it was run: as §3
[6] = system: Trypanosoma brucei gambiense; experiment: Antitrypanosomal activity against bloodstream form of Trypanosoma brucei gambiense Feo reduction in parasite growth after 72 hrs by resazurin dye based fluorescence assay; format: functional, organism-based; how it was run: as §1
[7] = Acute toxicity in ip dosed mouse by Litchfield-Wilcoxon method; format: organism-based; details: in vivo
How it was run: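 White male mice of 23-25 g; compounds dissolved in 0.9% NaCl saline with 1-2 drops Tween-80, stock prepared immediately before use. Single intraperitoneal injection at increasing doses within 100–1000 mg/kg, 4 or 5 dose levels with 6 animals per dose. LD50 derived by the Litchfield-Wilcoxon method.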

Compound	inhibition at 10 µg/mL [2] [%]	IC50 [4] [µM]	IC50 [6] [µM]	inhibition at 1 µg/mL [3] [%]	also measured
O=C(O)CCCCCNC(=O)CC1S/C(=N\N=C\c2c(-c3ccccc3)[nH]c3ccccc23)NC1=O (configuration not stated)					IC50 [1]: 14 µM
O=C(CC1S/C(=N\N=C\c2c(-c3ccccc3)[nH]c3ccccc23)NC1=O)c1ccc2c(c1)CCCC2 (configuration not stated)					IC50 [1]: 13.1 µM
CC12CCC(C/C1=N/N=C1/NC(=O)C(CC(=O)Nc3ccc(Br)cc3)S1)C2(C)C (configuration not stated)	97				inhibition [3]: inactive
CC1CS(=O)(=O)CCN1/N=C/c1ccc([N+](=O)[O-])o1 (configuration not stated) [NIFURTIMOX]		65.1	4.64		IC50 [1]: 2.39 µM; selectivity ratio [5]: 14
O=C(O)CC1S/C(=N\N=C\c2c(-c3ccccc3)[nH]c3ccccc23)NC1=O (configuration not stated)					LD50 [7]: 240 mg/kg
O=C(CC1S/C(=N\N=C\c2c(-c3ccccc3)[nH]c3ccccc23)NC1=O)c1ccccc1 (configuration not stated)			2.82		IC50 [1]: 7.73 µM
O=C(CC1S\C(=N/N=C/C=C/c2ccccc2)NC1=O)c1ccc2c(c1)CCCC2 (configuration not stated)	53.2			7.69	
CC1S/C(=N\N=C\c2c(-c3ccccc3)[nH]c3ccccc23)NC1=O (configuration not stated)		28.1	0.21		LD50 [7]: 220 mg/kg; selectivity ratio [5]: 130
CC12CCC(C/C1=N/N=C1/NC(=O)C(CC(=O)Nc3ccc(Cl)cc3)S1)C2(C)C (configuration not stated)	97.8			14.1	
O=C(CC1S/C(=N\N=C\c2c(-c3ccccc3)[nH]c3ccccc23)NC1=O)Nc1ccc(Br)cc1 (configuration not stated)					IC50 [1]: 7.86 µM
CCOC(=O)c1ccc(NC(=O)CC2S/C(=N\N=C\c3c(-c4ccccc4)[nH]c4ccccc34)NC2=O)cc1 (configuration not stated)					IC50 [1]: 6.86 µM
O=C(CC1S/C(=N\N=C2CCCCC2)NC1=O)Nc1ccc([N+](=O)[O-])cc1 (configuration not stated)	44.9				inhibition [3]: inactive
O=C(CC1S\C(=N/N=C/C=C/c2ccccc2)N(c2ccc(O)cc2)C1=O)Nc1ccc(F)cc1 (configuration not stated)	-8.23			1.18	
O=C(CC1S\C(=N/N=C/C=C/c2ccccc2)NC1=O)c1ccc(F)cc1 (configuration not stated)	57.3			38.7	
CC(=O)OCCC1S/C(=N\N=C\c2c(-c3ccccc3)[nH]c3ccccc23)NC1=O (configuration not stated)		20.9	0.23		LD50 [7]: 200 mg/kg; IC50 [1]: 0.06 µM; selectivity ratio [5]: 95
N=C(N)c1ccc(OCCCCCOc2ccc(C(=N)N)cc2)cc1 [PENTAMIDINE]		23.2	0.0015		IC50 [1]: 0.0014 µM
O=C(O)CC1S\C(=N/N=C/C(Cl)=C/c2ccc([N+](=O)[O-])cc2)N(c2ccc(O)cc2)C1=O (configuration not stated)	25			-1.57	
COc1cc(/C=N/N=C2\SC(CC(=O)c3ccc(F)cc3)C(=O)N2c2ccc(O)cc2)ccc1OCC(=O)O (configuration not stated)	14.5			15.1	
C=CCSc1nn2c(/C=N/N=c3/[nH]c(C)c(C(=O)OCC)s3)c(-c3ccccc3)nc2s1		4.33	0.652		selectivity ratio [5]: 7
CCc1nn2c(/C=N/N=c3/[nH]c(-c4ccc(Br)cc4)cs3)c(-c3ccc([N+](=O)[O-])cc3)nc2s1		> 90	1.2		selectivity ratio [5]: > 70
Cc1ccc(NC(=O)CC2S/C(=N\N=C3\CC4CCC3(C)C4(C)C)NC2=O)cc1 (configuration not stated)	30			4.18	
O=C(O)CCNC(=O)CC1S/C(=N\N=C\c2c(-c3ccccc3)[nH]c3ccccc23)NC1=O (configuration not stated)					IC50 [1]: 34.8 µM
CCC1S/C(=N\N=C\c2c(-c3ccc(Cl)cc3)[nH]c3ccccc23)N(c2ccc(O)cc2)C1=O (configuration not stated)		85.9	0.86		LD50 [7]: 330 mg/kg; selectivity ratio [5]: 100

Compound	inhibition at 10 µg/mL [2] [%]	IC50 [4] [µM]	IC50 [6] [µM]	inhibition at 1 µg/mL [3] [%]	also measured
O=C1CS/C(=N\N=C\c2c(-c3ccc(Cl)cc3)[nH]c3ccccc23)N1			3.93		LD50 [7]: 270 mg/kg
C=CCSc1nn2c(/C=N/N=c3\sc(C(=O)OCC)c(C)n3-c3ccc(O)cc3)c(-c3ccccc3)nc2s1		> 80	0.631		selectivity ratio [5]: > 130
O=C(O)CC1SC(N/N=C/C=C/c2ccccc2[N+](=O)[O-])=NC1=O (configuration not stated)	24.9			3.28	
CCc1nn2c(/C=N/N=C3\SC(CCOC(C)=O)C(=O)N3c3ccc(O)cc3)c(-c3ccc(Br)cc3)nc2s1 (configuration not stated)		11.2	1		selectivity ratio [5]: 11
CC1S/C(=N\N=C\c2c(-c3ccc(Cl)cc3)[nH]c3ccccc23)NC1=O (configuration not stated)		5.22	2.22		LD50 [7]: 310 mg/kg; selectivity ratio [5]: 2
O=C1N/C(=N/N=C/c2c(-c3ccccc3)[nH]c3ccccc23)SC1CCO (configuration not stated)					IC50 [1]: 0.17 µM
O=C(O)CC1S/C(=N\N=C\c2c(-c3ccc(Cl)cc3)[nH]c3ccccc23)NC1=O (configuration not stated)					LD50 [7]: 290 mg/kg
CCC1S/C(=N\N=C\c2c(-c3ccccc3)[nH]c3ccccc23)NC1=O (configuration not stated)		24.8	0.11		LD50 [7]: 220 mg/kg; IC50 [1]: 0.03 µM; selectivity ratio [5]: 220
O=[N+]([O-])c1ccc(-c2[nH]c3ccccc3c2/C=N/Nc2nc(-c3ccc(Br)cc3)cs2)cc1		> 96.5	2.3		selectivity ratio [5]: > 40
CCc1nn2c(/C=N/N=c3\scc(-c4ccc(Br)cc4)n3-c3ccc(O)cc3)c(-c3ccc(Br)cc3)nc2s1		> 70	0.476		selectivity ratio [5]: > 150
O=C(CC1S\C(=N/N=C/C=C/c2ccccc2)N(Cc2ccco2)C1=O)Nc1cccc(C(F)(F)F)c1 (configuration not stated)	98.9			5.06	
O=C(CC1S\C(=N/N=C/C=C/c2ccccc2)NC1=O)Nc1ccc([N+](=O)[O-])cc1 (configuration not stated)	56.1				inhibition [3]: inactive
CC12CCC(C/C1=N/N=C1/NC(=O)C(CC(=O)c3ccc(F)cc3)S1)C2(C)C (configuration not stated)	42			36.1	
O=C(CC1S/C(=N\N=C2CCCCC2)NC1=O)Nc1ccc(F)cc1 (configuration not stated)	-4.66			-4.65	
O=C(CC1S/C(=N\N=C\c2c(-c3ccccc3)[nH]c3ccccc23)NC1=O)Nc1ccc(Cl)cc1 (configuration not stated)					IC50 [1]: 9.16 µM
C=CCN1C(=O)C(CC(=O)c2ccc(F)cc2)S/C1=N\N=C\c1ccc(N(C)C)cc1 (configuration not stated)	14.7			11.1	
O=C(O)CCCNC(=O)CC1S/C(=N\N=C\c2ccco2)NC1=O (configuration not stated)	10			0.06	
C=CCN1C(=O)C(CC(=O)c2ccc(F)cc2)S/C1=N\N=C\c1ccccc1 (configuration not stated)	14.7			11.1	
O=C(CC1S/C(=N\N=C\c2ccco2)NC1=O)c1ccc2c(c1)CCCC2 (configuration not stated)	10.9			9.82	
O=C(CC1S/C(=N\N=C\c2c(-c3ccccc3)[nH]c3ccccc23)NC1=O)c1ccc(F)cc1 (configuration not stated)					IC50 [1]: 10.6 µM
O=C(CC1S/C(=N\N=C2CCCCC2)NC1=O)c1ccc(F)cc1 (configuration not stated)	98.5			8.16	
CC(=O)OCCC1S/C(=N\N=C\c2c(-c3ccc(Cl)cc3)[nH]c3ccccc23)N(c2ccc(O)cc2)C1=O (configuration not stated)		> 90	0.38		selectivity ratio [5]: > 240
